# Measurements collected from several papers.
# Lines come from different studies, so protocols differ.
# Target: RAC-alpha serine/threonine-protein kinase (AKT1, Homo sapiens, UniProt P31749)
Structure (SMILES),read-out,method,concentration,remaining binding [%]
N[C@H]1CCN(c2nccc(-c3cnn4ncccc34)n2)C1,binding,,1 µM,97
C[C@@H]1CN(c2ccc3ncc(-c4ccc5[nH]nc(C6CC6)c5c4)n3n2)C[C@H](C)O1,binding,competition with immobilised ligand,50 nM,98
O=C(c1ccc(Nc2nccc(-c3cc4ccccc4s3)n2)cc1)N1CCC(N2CCCC2)CC1,binding,competition with immobilised ligand,1 µM,100
F[C@@H]1CCN(c2nccc(-c3cnn4ncccc34)n2)C1,binding,,1 µM,100
O=C(c1ccc(Nc2ncc(Cl)c(-c3ccc(Cl)s3)n2)cc1)N1CCC(N2CCCC2)CC1,binding,competition with immobilised ligand,1 µM,100
CC(=O)C1=C(C)N(c2cccc(C(F)(F)F)c2)C(=O)N[C@@H]1c1ccc(C#N)nc1,cell-free assay,competition with immobilised ligand,1 µM,90.4
Cc1cnn2ncc(-c3ccnc(N(C)C)n3)c2c1,binding,,1 µM,94
Cc1nc(N2CC[C@@H](O)C2)ncc1-c1cc(C(F)(F)F)cc2[nH]ncc12,binding,competition with immobilised ligand,1 µM,100
FC(F)(F)Oc1cccc(-c2cnc3ccc(-c4ccncc4)nn23)c1,cell-free assay,competition with immobilised ligand,5 µM,88
Nc1ncc2c(n1)-c1c([nH]c3ccc(C#CC4CC4)cc13)CCCC2,binding,competition with immobilised ligand,1 µM,95
O=C(NCCCN1CCOCC1)c1ccc(Nc2nccc(-c3cc4ccccc4s3)n2)cc1,binding,competition with immobilised ligand,1 µM,100
O=C(NCCCC1CCCCC1)c1ccc(CNC(=O)c2cnn(-c3ccccc3)c2C(F)(F)F)cc1,cell-free assay,competition with immobilised ligand,0.1 µM,100
C[C@H]1CCN(c2nccc(-c3cnn4ncccc34)n2)C1,binding,,1 µM,92
CNC(=O)[C@@H]1CC[C@@H](n2c(-c3ccc4cnccc4c3)nc3ccc(C(=O)NCc4cccc(C(N)=O)c4)cc32)C1,binding,competition with immobilised ligand,1 µM,100
CS(=O)(=O)N1CCCC(NC(=O)[C@H](CCC2CCCCC2)NC(=O)c2ccc(CNC(=O)c3cnc4ccccn34)cc2)C1 (stereo partly shown),cell-free assay,competition with immobilised ligand,0.1 µM,100
COc1ncc2cc3ccccc3nc2c1C#N,cell-free assay,competition with immobilised ligand,5 µM,92
c1cnn2ncc(-c3ccnc(N4CCC45COC5)n3)c2c1,binding,,1 µM,95
O=C(NCc1ncc(C(F)(F)F)cc1Cl)c1ccc2c(c1)C1(CCS(=O)(=O)CC1)[C@@H](C1CC1)N2S(=O)(=O)c1ccc(F)cc1,cell-free assay,competition with immobilised ligand,1 µM,94
CN(C)c1ncc(F)c(-c2cnn3ncccc23)n1,binding,,1 µM,100
CN1CCN(c2cnc3c(C4CCN(C(=O)c5ccc(OC(F)(F)F)cc5N)CC4)ncnc3c2)CC1,cell-free assay,competition with immobilised ligand,1 µM,100
CN(C)c1nccc(-c2cnn3ncccc23)n1,binding,,1 µM,100
O=C(Nc1cnc(Oc2ccc(F)cc2)nc1)N1CCc2ncccc2[C@@H]1c1ccc(F)cc1,cell-free assay,competition with immobilised ligand,1 µM,100
CC(C)(C)c1ccc(-c2nc(CBr)nn2-c2cccc(O)c2)cc1,cell-free assay,competition with immobilised ligand,10 µM,94
CC1=C(C#N)C(c2ccc3c(c2)c(NC(=O)c2ccccc2C)nn3C)C(C#N)=C(C)N1,cell-free assay,competition with immobilised ligand,1 µM,94
O=C(NCC1CCOCC1)c1n[nH]cc1NC(=O)c1c(F)cccc1F,binding,competition with immobilised ligand,1 µM,95
